Experimental data from ChEMBL document CHEMBL3596131, “Discovery of a novel trans-1,4-dioxycyclohexane GPR119 agonist series” (Bioorg Med Chem Lett, 2015).

Assays:
[1] = target: T1, Glucose-dependent insulinotropic receptor (Rattus norvegicus, UniProt Q7TQN8); assay: Agonist activity at rat GPR119 by HTRF cAMP assay; assay type: functional
T1 sequence (Q7TQN8 whole entry): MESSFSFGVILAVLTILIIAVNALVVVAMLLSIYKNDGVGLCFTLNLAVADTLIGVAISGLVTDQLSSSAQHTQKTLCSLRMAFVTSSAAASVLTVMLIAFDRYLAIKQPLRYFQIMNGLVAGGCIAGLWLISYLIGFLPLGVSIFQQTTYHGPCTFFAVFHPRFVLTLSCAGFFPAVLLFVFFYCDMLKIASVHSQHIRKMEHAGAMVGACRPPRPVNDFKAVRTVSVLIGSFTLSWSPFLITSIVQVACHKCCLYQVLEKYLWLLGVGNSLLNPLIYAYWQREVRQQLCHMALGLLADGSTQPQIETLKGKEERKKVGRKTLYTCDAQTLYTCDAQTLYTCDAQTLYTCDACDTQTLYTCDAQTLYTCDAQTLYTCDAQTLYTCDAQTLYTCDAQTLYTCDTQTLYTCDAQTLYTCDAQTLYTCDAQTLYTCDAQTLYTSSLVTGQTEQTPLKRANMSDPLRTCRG

[2] = Half life in mouse liver microsomes; assay type: ADME
[3] = target: T2, Uncharacterized protein (Canis lupus familiaris, UniProt A0A8C0THM6); assay: Agonist activity at canine GPR119 by HTRF cAMP assay
T2 sequence (A0A8C0THM6 whole entry): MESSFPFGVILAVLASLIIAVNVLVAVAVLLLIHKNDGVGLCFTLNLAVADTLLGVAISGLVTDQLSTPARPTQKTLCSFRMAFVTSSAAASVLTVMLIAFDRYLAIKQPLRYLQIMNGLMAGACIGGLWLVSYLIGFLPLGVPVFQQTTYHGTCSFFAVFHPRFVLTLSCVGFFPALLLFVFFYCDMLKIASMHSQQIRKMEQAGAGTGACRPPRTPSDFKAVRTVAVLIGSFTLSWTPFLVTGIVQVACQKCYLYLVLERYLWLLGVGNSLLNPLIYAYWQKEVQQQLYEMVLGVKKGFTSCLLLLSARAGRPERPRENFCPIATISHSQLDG

[4] = target: T3, Uncharacterized protein (Canis lupus familiaris) (UniProt A0A8C0THM6); assay: Agonist activity at canine GPR119 by HTRF cAMP assay relative to AR231453
T3 sequence (whole entry): T2 sequence (A0A8C0THM6 whole entry)

[5] = species on record: Macaca mulatta; assay: Agonist activity at monkey GPR119 by HTRF cAMP assay relative to AR231453
[6] = target: T4, Glucose-dependent insulinotropic receptor (Mus musculus, UniProt Q7TQP3); assay: Agonist activity at mouse GPR119 by HTRF cAMP assay; assay type: functional
T4 sequence (Q7TQP3 whole entry): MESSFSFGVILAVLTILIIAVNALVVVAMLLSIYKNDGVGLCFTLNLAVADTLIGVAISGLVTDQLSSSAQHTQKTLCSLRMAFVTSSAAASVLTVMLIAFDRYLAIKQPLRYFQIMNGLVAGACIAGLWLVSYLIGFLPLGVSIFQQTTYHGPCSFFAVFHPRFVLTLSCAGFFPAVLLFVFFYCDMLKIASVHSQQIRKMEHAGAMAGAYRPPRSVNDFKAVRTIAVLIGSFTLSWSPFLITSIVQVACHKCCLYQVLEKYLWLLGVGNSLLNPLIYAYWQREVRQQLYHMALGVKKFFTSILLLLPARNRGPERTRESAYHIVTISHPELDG

[7] = target: T5, Glucose-dependent insulinotropic receptor (Mus musculus) (UniProt Q7TQP3); assay: Agonist activity at mouse GPR119 by HTRF cAMP assay relative to AR231453; assay type: functional
T5 sequence (whole entry): T4 sequence (Q7TQP3 whole entry)

[8] = Half life in human hepatocytes; assay type: ADME, cell-based, Hepatocyte
[9] = Plasma protein binding in rat; assay type: ADME, cell-free; details: read-out: PPB (converted)
[10] = Clearance in Sprague-Dawley rat at 2 mg/kg, iv and po; assay type: ADME, organism-based; details: in vivo
Method in brief: (§1)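 Male Sprague-Dawley rats; 2 mg/kg IV and 2 mg/kg PO in 20% hp-β-CD; clearance, Vss, terminal t1/2, Cmax, AUClast and oral bioavailability derived.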

[11] = Volume of distribution at steady state in Sprague-Dawley rat at 2 mg/kg, iv and po; assay type: ADME, organism-based; details: in vivo, read-out: Vdss
Method in brief: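 Male Sprague-Dawley rats received 2 mg/kg intravenously or 2 mg/kg orally in 20% hydroxypropyl-β-cyclodextrin. Steady-state volume of distribution was taken from the plasma pharmacokinetic profile and reported in L/kg.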

[12] = Terminal half life in Sprague-Dawley rat at 2 mg/kg, iv and po; assay type: ADME, organism-based; details: in vivo, read-out: beta t1/2 (converted); method in brief: as §1
[13] = Drug uptake in Sprague-Dawley rat brain at 2 mg/kg, po measured at 2 hrs; assay type: ADME, organism-based; details: read-out: Drug uptake
Method in brief: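 Abbreviated CNS study in male SD rats given 2 mg/kg orally in 20% hp-β-CD; brain (ng/g) and plasma (ng/mL) levels sampled at 2 h post-dose, brain/plasma ratio calculated.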

[14] = Cmax in Sprague-Dawley rat at 2 mg/kg, iv and po; assay type: ADME, organism-based; details: in vivo; method in brief: as §1
[15] = tested on: Rattus norvegicus; assay: Antidiabetic activity in Zucker diabetic fatty rat assessed as suppression of plasma glucose AUC at 3 mg/kg administered 60 mins prior to glucose challenge by OGTT relative to vehicle-treated control; assay type: functional
[16] = tested on: Rattus norvegicus; assay: Antidiabetic activity in Zucker diabetic fatty rat assessed as decrease in HbA1C level at 1 mg/kg, qd administered over 4 weeks measured on day 28 post last dose relative to vehicle-treated control; assay type: functional; design: scale not given: the % may be the effect or the level left
Method in brief: (§2)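 Chronic study in ZDF rats: once-daily dosing at 1, 3 or 10 mg/kg for 4 weeks, vehicle 0.5% methylcellulose; fed glucose and body weight tracked at dosing times, HbA1c measured on day 28 relative to vehicle.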

[17] = tested on: Rattus norvegicus; assay: Toxicity in Zucker diabetic fatty rat assessed as effect on body weight at 1 to 10 mg/kg, qd administered over 4 weeks measured during compound dosing; assay type: organism-based; details: in vivo, 672 h; method in brief: as §2
[18] = target: Cytochrome P450 2C9 (Homo sapiens, UniProt P11712); assay: Inhibition of CYP2C9 in human liver microsomes; assay type: ADME
[19] = target: Cytochrome P450 2C19 (Homo sapiens, UniProt P33261); assay: Inhibition of CYP2C19 in human liver microsomes; assay type: ADME
[20] = target: Cytochrome P450 3A4 (Homo sapiens, UniProt P08684); assay: Inhibition of CYP3A4 in human liver microsomes; assay type: ADME
[21] = target: Cytochrome P450 2D6 (Homo sapiens, UniProt P10635); assay: Inhibition of CYP2D6 in human liver microsomes; assay type: ADME
[22] = Time-dependent inhibition of CYP450 in human liver microsomes; assay type: ADME
[23] = tested on: HepG2; assay: Cytotoxicity against human HepG2 cells; assay type: cell-based

Chain of Cytochrome P450 2C9 (P11712 whole entry): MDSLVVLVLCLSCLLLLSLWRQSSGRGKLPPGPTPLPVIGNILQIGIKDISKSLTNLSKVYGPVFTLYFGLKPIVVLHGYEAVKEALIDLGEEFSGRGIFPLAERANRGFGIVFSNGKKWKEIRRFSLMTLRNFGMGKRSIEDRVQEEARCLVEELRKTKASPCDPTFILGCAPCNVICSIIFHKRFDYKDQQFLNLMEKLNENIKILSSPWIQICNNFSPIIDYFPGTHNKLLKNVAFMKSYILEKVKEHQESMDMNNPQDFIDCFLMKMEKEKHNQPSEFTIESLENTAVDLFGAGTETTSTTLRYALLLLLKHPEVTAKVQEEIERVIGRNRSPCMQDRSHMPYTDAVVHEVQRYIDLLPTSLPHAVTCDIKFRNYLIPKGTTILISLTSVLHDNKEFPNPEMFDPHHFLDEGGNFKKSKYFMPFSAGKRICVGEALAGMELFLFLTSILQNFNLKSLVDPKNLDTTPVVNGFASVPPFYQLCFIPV
Chain of Cytochrome P450 2C19 (P33261 whole entry): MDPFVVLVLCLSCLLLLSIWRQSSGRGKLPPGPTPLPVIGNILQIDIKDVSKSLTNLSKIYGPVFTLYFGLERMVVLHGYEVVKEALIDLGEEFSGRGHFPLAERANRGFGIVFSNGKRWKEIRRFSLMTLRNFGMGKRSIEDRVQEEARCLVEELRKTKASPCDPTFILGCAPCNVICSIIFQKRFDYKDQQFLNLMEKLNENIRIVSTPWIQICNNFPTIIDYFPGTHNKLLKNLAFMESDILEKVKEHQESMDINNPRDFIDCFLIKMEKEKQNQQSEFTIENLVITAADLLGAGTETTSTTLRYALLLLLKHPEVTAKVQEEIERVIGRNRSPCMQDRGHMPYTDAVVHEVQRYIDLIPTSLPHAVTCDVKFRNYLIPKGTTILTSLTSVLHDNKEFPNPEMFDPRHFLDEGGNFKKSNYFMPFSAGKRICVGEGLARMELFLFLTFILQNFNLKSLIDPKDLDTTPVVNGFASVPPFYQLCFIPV
Chain of Cytochrome P450 2D6 (P10635 whole entry): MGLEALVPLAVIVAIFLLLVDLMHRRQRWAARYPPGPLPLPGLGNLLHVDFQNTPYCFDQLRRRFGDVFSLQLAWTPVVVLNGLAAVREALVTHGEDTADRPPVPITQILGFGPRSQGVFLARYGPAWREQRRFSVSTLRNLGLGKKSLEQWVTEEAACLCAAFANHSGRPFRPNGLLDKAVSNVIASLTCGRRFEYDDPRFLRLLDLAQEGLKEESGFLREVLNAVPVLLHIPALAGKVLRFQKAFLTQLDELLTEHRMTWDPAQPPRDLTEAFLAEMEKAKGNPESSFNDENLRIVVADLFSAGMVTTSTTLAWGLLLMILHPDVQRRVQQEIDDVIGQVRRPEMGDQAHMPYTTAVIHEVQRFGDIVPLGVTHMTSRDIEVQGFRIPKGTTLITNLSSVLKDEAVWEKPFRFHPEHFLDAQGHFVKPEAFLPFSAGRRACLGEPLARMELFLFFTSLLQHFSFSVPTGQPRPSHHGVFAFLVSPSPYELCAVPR
Chain of Cytochrome P450 3A4 (P08684 whole entry): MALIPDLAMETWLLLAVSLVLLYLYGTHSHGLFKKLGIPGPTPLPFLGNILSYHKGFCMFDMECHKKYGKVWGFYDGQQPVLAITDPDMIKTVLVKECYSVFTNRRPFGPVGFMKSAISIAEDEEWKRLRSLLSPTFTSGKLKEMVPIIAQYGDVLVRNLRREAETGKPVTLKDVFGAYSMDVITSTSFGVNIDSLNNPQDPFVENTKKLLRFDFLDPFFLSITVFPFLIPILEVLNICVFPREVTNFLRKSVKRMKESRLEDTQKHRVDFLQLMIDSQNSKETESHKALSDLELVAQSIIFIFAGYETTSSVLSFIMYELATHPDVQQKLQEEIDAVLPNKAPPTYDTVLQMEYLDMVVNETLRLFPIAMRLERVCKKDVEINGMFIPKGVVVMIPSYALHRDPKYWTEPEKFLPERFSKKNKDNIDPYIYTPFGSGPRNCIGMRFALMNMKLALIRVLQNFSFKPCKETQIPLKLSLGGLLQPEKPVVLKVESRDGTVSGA

EC50 [1]: 0.0288 µM
half-life [2]: > 1 h
EC50 [3]: 0.0061 µM
Emax [4]: 144%
Emax [5]: 73%
EC50 [6]: 0.0205 µM
Emax [7]: 130%
half-life [8]: > 2 h
fraction unbound [9]: 0.04
clearance [10]: 0.4 L/h/kg
Vd [11]: 2.94 L/kg
half-life [12]: 6.45 h
concentration at 2 h [13]: 820 ng/g
Cmax [14]: 0.77 µg/mL
INH [18]: 27.5 µM
INH [19]: 23.4 µM
INH [20]: > 50 µM
INH [21]: > 50 µM
TDI [22]: Not Active
Structure (SMILES): C[C@@H](OC(=O)N1CCC(O[C@H]2CC[C@H](Oc3cnc(S(C)(=O)=O)cn3)CC2)CC1)C(F)(F)F
Activity [15]: 43%
Activity [16]: 1.63%
Activity [17]: Non-toxic
Activity [23]: Non-toxic
